Data set [1] concerns LPS-induced NO production in RAW 264.7 macrophage cells. Briefly: Inhibition of LPS-induced NO production in RAW 264.7 macrophage cells. Type of data set: cell-based, murine.
In the next data set the target is T1, TLR3 (Mus musculus, UniProt Q99MB1).
T1 sequence (Q99MB1 26-905): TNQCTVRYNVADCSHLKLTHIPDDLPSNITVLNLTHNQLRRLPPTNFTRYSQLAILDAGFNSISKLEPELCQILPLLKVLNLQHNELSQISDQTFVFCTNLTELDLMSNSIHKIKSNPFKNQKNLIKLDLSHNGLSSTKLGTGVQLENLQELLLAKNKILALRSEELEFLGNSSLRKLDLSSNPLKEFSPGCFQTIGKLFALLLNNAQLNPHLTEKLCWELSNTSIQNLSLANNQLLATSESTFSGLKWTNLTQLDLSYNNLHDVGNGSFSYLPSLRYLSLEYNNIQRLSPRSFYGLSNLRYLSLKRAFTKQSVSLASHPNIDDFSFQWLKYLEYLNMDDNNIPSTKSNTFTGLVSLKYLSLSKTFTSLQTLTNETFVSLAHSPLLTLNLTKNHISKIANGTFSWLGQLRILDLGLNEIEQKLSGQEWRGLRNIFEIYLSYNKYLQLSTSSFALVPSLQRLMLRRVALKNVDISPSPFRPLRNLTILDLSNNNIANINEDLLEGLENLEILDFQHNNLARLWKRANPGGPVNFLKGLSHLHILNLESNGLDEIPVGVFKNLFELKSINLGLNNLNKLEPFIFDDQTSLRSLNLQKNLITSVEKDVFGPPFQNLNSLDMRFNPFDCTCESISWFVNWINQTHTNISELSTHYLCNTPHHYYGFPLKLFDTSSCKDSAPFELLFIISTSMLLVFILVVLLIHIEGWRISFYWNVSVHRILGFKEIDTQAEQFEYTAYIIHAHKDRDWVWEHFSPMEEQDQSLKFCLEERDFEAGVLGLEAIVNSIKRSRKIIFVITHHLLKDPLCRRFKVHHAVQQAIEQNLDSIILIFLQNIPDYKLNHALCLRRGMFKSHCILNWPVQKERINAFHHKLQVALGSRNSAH
As to the kind of experiment: TLR specificity test, NO production induced by poly. To be noted: 0.6 μM, RAW 264.7 cells, poly(I:C). Type of data set: cell-based, murine.

The next data set has as its target TLR1/TLR2 (Mus musculus, UniProt Q9EPQ1+Q9QUN7). As to the kind of experiment: TLR specificity test, NO production induced by Pam3CSK4 in RAW 264.7 cells. Type of data set: cell-based, murine. To be noted: 0.6 μM.
The subject of another data set is cell viability. Briefly: WST-1 cell viability / toxicity assay. Type of data set: cell-based. The conditions noted are these: up to 10.0 μM. In a few lines:
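Cells are seeded at 2×10^4 per well and cultured 24 h at 37°C, then moved to serum-free medium with vehicle or test compound at various concentrations for 24 h. Premixed WST-1 reagent is added, and after 30 min at 37°C absorbance is read at 490 nm.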
Background: Tetrazolium dyes change colour on reduction, which living cells bring about.

Data set [2] relates to LPS-induced activation of NF-κB. As to the kind of experiment: NF-κB dual luciferase reporter assay in BV-2 microglial cells. Type of data set: cell-based. In outline: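 NF-κB dual-luciferase reporter BV-2 microglia are kept in DMEM with 10% FBS, penicillin, streptomycin and puromycin (3 μg/mL). After 24 h seeding, medium is switched to Opti-MEM with 0.5% FBS. Test compound is added, then LPS at 200 ng/mL for 24 h. Dual-Glo luminescence is read, and the firefly/Renilla ratio is taken as NF-κB activity.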
For orientation: Reporter assays use an easily measured gene product as a stand-in for the process of interest.

Another data set addresses TLR2/TLR6 heterodimer (Mus musculus, UniProt Q9EPW9+Q9QUN7). Briefly: TLR specificity test, NO production induced by FSL-1 in RAW 264.7 cells. Type of data set: cell-based, murine. To be noted: 0.6 μM.
The test system of another data set is TLR7/8. Briefly: TLR specificity test, NO production induced by R848 in RAW 264.7 cells. Type of data set: cell-based, murine. To be noted: 0.6 μM.
Data set [3] has as its system LPS-induced TNF-α production. As to the kind of experiment: LPS-induced TNF-α production in RAW 264.7 cells. Type of data set: cell-based, murine. The conditions noted are these: ELISA. In outline: (§1)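 RAW 264.7 macrophages are grown in RPMI 1640 with 10% FBS, penicillin and streptomycin at 37°C and 5% CO2. Cells are pretreated with or without LPS, then given test compound (10 mM DMSO stock). After 24 h, supernatants are clarified and cells are lysed, with both stored at −80°C. ELISA measures TNF-α in medium and IL-1β in lysate, with IL-1β normalized to total protein.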
On the technique in general: In an ELISA, binding on a coated surface is turned into a signal by an enzyme label.

For data set [4], the system named is LPS-induced IL-1β production. Briefly: LPS-induced IL-1β production in RAW 264.7 cells. Type of data set: cell-based, murine. The conditions noted are these: ELISA. In outline: as §1

TLR2/TLR6 heterodimer, sequence (Q9QUN7 25-784): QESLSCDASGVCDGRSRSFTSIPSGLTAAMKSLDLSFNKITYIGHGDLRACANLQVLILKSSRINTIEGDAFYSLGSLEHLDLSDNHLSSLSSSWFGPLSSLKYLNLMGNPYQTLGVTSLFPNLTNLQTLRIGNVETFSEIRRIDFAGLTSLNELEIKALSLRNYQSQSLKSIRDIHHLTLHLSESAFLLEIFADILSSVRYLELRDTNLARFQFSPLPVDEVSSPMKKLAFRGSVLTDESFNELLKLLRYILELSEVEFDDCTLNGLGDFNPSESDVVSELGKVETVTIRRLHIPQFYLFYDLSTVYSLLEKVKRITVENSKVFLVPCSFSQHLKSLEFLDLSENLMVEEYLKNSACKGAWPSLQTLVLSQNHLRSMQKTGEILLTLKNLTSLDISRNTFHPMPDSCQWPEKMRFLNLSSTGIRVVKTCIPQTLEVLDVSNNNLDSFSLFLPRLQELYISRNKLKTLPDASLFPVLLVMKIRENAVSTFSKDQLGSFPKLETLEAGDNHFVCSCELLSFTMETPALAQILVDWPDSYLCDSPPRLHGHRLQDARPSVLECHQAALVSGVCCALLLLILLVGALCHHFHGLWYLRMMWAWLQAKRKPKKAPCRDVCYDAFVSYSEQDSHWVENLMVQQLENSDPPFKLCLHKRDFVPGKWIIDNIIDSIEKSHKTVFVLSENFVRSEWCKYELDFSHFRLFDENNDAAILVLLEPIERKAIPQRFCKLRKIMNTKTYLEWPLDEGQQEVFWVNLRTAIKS
TLR2/TLR6 heterodimer, sequence (Q9EPW9 28-795): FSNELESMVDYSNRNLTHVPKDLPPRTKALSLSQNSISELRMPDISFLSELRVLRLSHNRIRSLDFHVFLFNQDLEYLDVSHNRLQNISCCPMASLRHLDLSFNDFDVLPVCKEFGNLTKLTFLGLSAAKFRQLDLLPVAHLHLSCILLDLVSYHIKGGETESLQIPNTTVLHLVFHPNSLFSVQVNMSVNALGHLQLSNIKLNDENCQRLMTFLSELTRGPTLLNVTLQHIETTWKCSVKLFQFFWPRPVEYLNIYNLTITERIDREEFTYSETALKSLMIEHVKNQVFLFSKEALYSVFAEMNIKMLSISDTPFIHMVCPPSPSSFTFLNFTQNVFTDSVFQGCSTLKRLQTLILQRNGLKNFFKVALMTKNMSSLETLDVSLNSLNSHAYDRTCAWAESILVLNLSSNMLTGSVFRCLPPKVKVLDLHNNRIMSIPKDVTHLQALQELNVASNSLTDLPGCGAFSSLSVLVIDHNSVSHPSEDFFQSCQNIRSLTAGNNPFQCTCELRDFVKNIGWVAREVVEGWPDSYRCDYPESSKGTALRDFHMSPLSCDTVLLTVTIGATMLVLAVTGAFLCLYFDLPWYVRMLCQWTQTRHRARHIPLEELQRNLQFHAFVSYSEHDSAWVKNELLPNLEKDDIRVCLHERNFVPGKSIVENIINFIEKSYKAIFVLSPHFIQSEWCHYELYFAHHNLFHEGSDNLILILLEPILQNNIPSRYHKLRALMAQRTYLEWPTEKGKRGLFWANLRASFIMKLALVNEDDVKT
TLR1/TLR2, sequence (Q9EPQ1 26-795): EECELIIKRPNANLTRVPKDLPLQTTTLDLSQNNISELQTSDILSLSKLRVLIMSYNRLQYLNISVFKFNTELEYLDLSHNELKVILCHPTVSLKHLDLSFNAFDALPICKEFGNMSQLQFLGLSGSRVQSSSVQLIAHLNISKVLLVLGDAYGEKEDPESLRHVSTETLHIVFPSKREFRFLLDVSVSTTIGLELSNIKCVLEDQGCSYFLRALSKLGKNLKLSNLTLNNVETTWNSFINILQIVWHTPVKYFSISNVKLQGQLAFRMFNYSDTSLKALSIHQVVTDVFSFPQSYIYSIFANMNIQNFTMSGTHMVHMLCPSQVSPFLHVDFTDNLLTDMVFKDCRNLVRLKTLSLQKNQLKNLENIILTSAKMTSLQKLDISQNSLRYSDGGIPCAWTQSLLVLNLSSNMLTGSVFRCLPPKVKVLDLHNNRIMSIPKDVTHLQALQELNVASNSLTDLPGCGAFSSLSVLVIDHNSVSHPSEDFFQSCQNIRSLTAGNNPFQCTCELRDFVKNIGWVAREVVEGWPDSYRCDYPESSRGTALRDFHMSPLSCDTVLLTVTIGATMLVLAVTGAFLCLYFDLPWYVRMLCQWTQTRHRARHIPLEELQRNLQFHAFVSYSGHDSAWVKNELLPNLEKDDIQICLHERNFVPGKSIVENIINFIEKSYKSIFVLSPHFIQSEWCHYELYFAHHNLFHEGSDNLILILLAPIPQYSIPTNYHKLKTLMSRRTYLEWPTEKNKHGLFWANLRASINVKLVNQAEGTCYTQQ
TLR1/TLR2, sequence (Q9QUN7 25-784): as the sequence (Q9QUN7 25-784) above

For `COC(=O)C(=Cc1ccccc1)C(=O)OC` [Compound 2, Dimethyl 2-benzylidenemalonate], the “decrease of activity relative to 1 (NO production)” value in data set [1] (absence of any substituent on the benzene ring) is “greater than 2 fold”.
For `COC(=O)C(=Cc1ccccc1[N+](=O)[O-])C(=O)OC` [Compound 1, Dimethyl 2-(2-nitrobenzylidene)malonate], the “inhibition of TLR3 signaling (NO production)” value at TLR3 is “negligible inhibition”. Further, the “inhibition of TLR1/TLR2 signaling (NO production)” value against TLR1/TLR2 is “negligible inhibition”. In the data set on cell viability, the “cytotoxicity (WST-1 toxicity assay)” value was “did not show significant toxicity”. Also, the IC50 – broadly, the concentration that gives 50% inhibition – in data set [2] (Mus musculus, BV-2, 24 h, read-out: IC50, inhibition of LPS-induced NF-κB reporter activity) amounted to 5.92 ± 0.14 µM. Besides, on TLR2/TLR6 heterodimer, the “effect on signal via TLR2/TLR6 heterodimer (NO production)” value is reported as “reduced the signal”. In addition, the “inhibition of TLR7/8 signaling (NO production)” value with TLR7/8 is listed as “negligible inhibition”.
For the molecule `COC(=O)C(Cc1ccccc1[N+](=O)[O-])C(=O)OC` [Compound 22, Dimethyl 2-(2-nitrobenzyl) malonate], the “effect on LPS-induced NF-κB activation” value in data set [2] (BV-2 cells, concentrations up to 10 μM) is given as “did not alter”. Also, the “effect on TNF-α production” value in data set [3] was “did not affect”. Further, the “effect on IL-1β production” value in [4] is “did not affect”. In addition, in [1] (RAW 264.7 cells, at the tested concentrations (Figure 1A)), the “inhibition of LPS-induced NO production” value was “negligible inhibition”.

The values are drawn from PMC3517184 (Bioorganic & medicinal chemistry, 2012).
